Laboratory results from ChEMBL document CHEMBL4477258, “Ca-asp bound X-ray structure and inhibition of Bacillus anthracis dihydroorotase (DHOase)” (Bioorg Med Chem, 2016).
pKd: −log10 of the molar value. Activity calls are given as the source filed them. No cut-off for these calls is given here.

Tests used:
[1] = target: T1, Dihydroorotase (Bacillus anthracis) (UniProt Q81WF0); experiment: Inhibition of Bacillus anthracis Sterne His-tagged DHOase expressed in Escherichia coli BL21(DE3) Gold cells using DHO as substrate assessed as enzyme activity at 25 or 400 uM preincubated for 10 mins followed by substrate addition measured after 30 mins by DAMO-TSC reagent based colorimetric assay relative to control; set-up: scale not given: the % may be the effect or the level left; details: Bacillus anthracis str. Sterne
T1 sequence (whole entry): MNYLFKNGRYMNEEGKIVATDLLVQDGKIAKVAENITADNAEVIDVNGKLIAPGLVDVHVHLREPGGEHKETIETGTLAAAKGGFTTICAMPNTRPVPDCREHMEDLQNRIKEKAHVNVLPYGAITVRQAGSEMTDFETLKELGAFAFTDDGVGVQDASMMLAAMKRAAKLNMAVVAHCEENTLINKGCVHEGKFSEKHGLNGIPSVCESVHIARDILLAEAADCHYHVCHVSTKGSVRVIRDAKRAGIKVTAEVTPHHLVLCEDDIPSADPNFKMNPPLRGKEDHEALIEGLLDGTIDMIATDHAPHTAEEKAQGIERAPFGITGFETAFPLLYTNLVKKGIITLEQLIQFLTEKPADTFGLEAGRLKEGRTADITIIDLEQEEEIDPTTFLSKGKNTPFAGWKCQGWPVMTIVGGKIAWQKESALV
In short: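 Reverse reaction run in duplicate. Fragments at 400 μM or compounds at 25 μM final, 10 min at room temperature. 10 μL of 320 μM DHO added, 30 min reaction, quenched with acidic DAMO-TSC. Colour developed 16 h in the dark, A540 read.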

[2] = target: T1, Dihydroorotase (Bacillus anthracis); experiment: Binding affinity to Bacillus anthracis Sterne His-tagged DHOase expressed in Escherichia coli BL21(DE3) Gold cells assessed as change in melting temperature at 400 uM incubated for 10 mins by SYPRO orange dye based fluorescence thermal shift assay; details: Bacillus anthracis str. Sterne
In short: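 Histidine-tagged DHOase at 5 μM final in 50 mM MES pH 6.5, 0.01% CHAPS, 150 mM NaCl, 2 mM TCEP. Fragment added at 400 μM final and incubated 10 min at room temperature, then SYPRO Orange at 10X diluted from 5000X stock. Heated 25 to 95 °C at […], fluorescence read at ex/em 470/623 nm. Tm shift >2 °C scored as a hit.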

Dihydroorotase [3] = target: T2, Dihydroorotase (Bacillus anthracis, UniProt Q81WF0); experiment: Binding affinity to Bacillus anthracis Sterne His-tagged DHOase expressed in Escherichia coli BL21(DE3) Gold cells by surface plasmon resonance analysis; set-up: species or system Bacillus anthracis str. Sterne; details: for pKd: read-out: Kd
T2 sequence (Q81WF0 whole entry): T1 sequence (whole entry)
In short: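 His-tag-cleaved DHOase amine-coupled to a CM5 chip at pH 4.5. Ethanolamine-blocked channel used as reference. Compounds run at 0–200 μM (2-fold dilutions) in PBS-P with 2% DMSO and 0.5 mM TCEP, at 10 μL/min and 25 °C. KD taken from steady-state affinity fit of equilibrium response. SD from three independent experiments.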

Dihydroorotase [4] = target: T2, Dihydroorotase; experiment: (§1) Binding affinity to Bacillus anthracis Sterne His-tagged DHOase expressed in Escherichia coli BL21(DE3) Gold cells in presence of N-carbamyl-L-aspartate by surface plasmon resonance analysis; set-up: species or system Bacillus anthracis str. Sterne; details: for pKd: read-out: Kd
In short: (§2)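 His-tag-cleaved DHOase immobilized on a CM5 chip, with a blank reference channel. Compounds run at 0–200 μM (2-fold dilutions) at 25 °C, 10 μL/min, in PBS-P with 2% DMSO, 0.5 mM TCEP and 1 mM Ca-asp. KD taken from steady-state affinity fit. SD from three independent experiments.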

[5] = target: T1, Dihydroorotase (Bacillus anthracis); experiment: as §1; details: Bacillus anthracis str. Sterne; in short: as §2

SMILES	Activity [1]	ΔTm [2]	pKd (Dihydroorotase [3])	pKd (Dihydroorotase [4])	Kd (Dihydroorotase [3])	Activity [5]	Kd (Dihydroorotase [4])
COc1ccc2[nH]c3c(c2c1)CCNC31CCOCC1	< 50%	> 2 °C	3.42	3.50			
CCC(=O)Nc1ccc(OC)cc1OC	< 50%	> 2 °C	3.77	3.77			
COc1ccc2[nH]c(CN)cc2c1					Not Active		
Cn1ccc2c(CO)cccc21	< 50%	> 2 °C	3.48 to 4.17			Active	
CCC(=O)Nc1cc(OC)cc(OC)c1	< 50%	> 2 °C	3.80	3.55			
CCC1NCCn2cccc21 (stereo not drawn)	< 50%	> 2 °C	3.48 to 4.17			Active	
COc1ccc2[nH]c3c(c2c1)CN(C(C)=O)CC3	< 50%	> 2 °C	3.69	3.67			
CSC1(NC#N)NCCc2c1[nH]c1ccc(F)cc21 (stereo not drawn)	< 50%	> 2 °C		< 3.00			
COc1ccc2[nH]c3c(c2c1)CCNC3(NC#N)SC (stereo not drawn)			3.92 to 4.68	3.84			
Cc1ccc2[nH]c3c(c2c1)CCNC3					Not Active		Not Active
COc1ccc2[nH]c3c(c2c1)CCNC3			3.23	3.17			
CCS(=O)(=O)N(C)c1ccc(C(=O)N2CCCC2)cc1	< 50%	> 2 °C	3.48 to 4.17			Active	
